Reference: ChEMBL document CHEMBL1134338, “cis-Unsaturated analogues of 3,8,13,18,23-pentaazapentacosane (BE-4-4-4-4): synthesis and growth inhibitory effects on human prostate cancer cell lines” (2001)

Key:
Assay type in all cases: functional
DU-145 = experiment: Inhibition of cell growth was determined in DU145 cell line of human prostate tumor using MTT assay, on day 6 after treatment; conditions: DU-145, 144 h, read-out: ID50 (the source's name)
How it was run: (§1)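 Cells in Eagle's MEM with 10% fetal calf serum and nonessential amino acids were seeded at 500 cells/well and incubated overnight at 37 °C in humidified 95% air/5% CO2. Drug dilutions were then added, each concentration in quadruplicate, with buffer-only control columns, for 6 days. MTT (25 µL of 5 mg/mL) was added for 4 h at 37 °C.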

LNCaP = experiment: Inhibition of cell growth was determined in LNCaP cell line of human prostate tumor using MTT assay, on day 6 after treatment; conditions: 144 h, read-out: ID50 (the source's name); how it was run: as §1
PC-3 = experiment: Inhibition of cell growth was determined in PC-3 cell line of human prostate tumor using MTT assay, on day 6 after treatment; conditions: PC-3, 144 h, read-out: ID50 (the source's name); how it was run: as §1
DuPro = experiment: Inhibition of cell growth was determined in DUPRO cell line of human prostate tumor using MTT assay, on day 6 after treatment; conditions: 144 h, read-out: ID50 (the source's name); how it was run: as §1

| IC50 (DU-145) | IC50 (LNCaP) | IC50 (PC-3) | SMILES | IC50 (DuPro) |
| --- | --- | --- | --- | --- |
| 0.08 µM | 0.09 µM | > 31.2 µM | CCNCCCCNC/C=C\CNCCCCNCCCCNCC | – |
| – | 0.15 µM | > 31.2 µM | CCNC/C=C\CNC/C=C\CNCCCCNCCCCNCC | – |
| – | 0.3 µM | 0.5 µM | CCNC/C=C\CNCCCCNCCCCNC/C=C\CNCC | 0.25 µM |
| – | 0.14 µM | – | CCNC/C=C\CNCCCCNCCCCNCCCCNCC | – |

Continued, compound first:

| SMILES | IC50 (DU-145) | IC50 (LNCaP) | IC50 (PC-3) | IC50 (DuPro) |
| --- | --- | --- | --- | --- |
| CCNC/C=C\CNC/C=C\CNC/C=C\CNC/C=C\CNCC | – | 0.55 µM | 0.2 µM | – |
| CCNC/C=C\CNCCCCNC/C=C\CNCCCCNCC | 0.34 µM | 0.54 µM | > 31.2 µM | > 31.2 µM |
| CCNC/C=C\CNC/C=C\CNCCCCNC/C=C\CNCC | – | 0.32 µM | – | > 31.2 µM |
| CCNC/C=C\CNC/C=C\CNC/C=C\CNCCCCNCC | – | 0.24 µM | > 31.2 µM | > 31.2 µM |
| CCNCCCCNC/C=C\CNC/C=C\CNCCCCNCC | – | 0.15 µM | > 31.2 µM | – |
